From ChEMBL document CHEMBL1287657, “Synthesis and biological activities of new furo[3,4-b]carbazoles: potential topoisomerase II inhibitors” (Eur J Med Chem, 2010)
Active and inactive are the calls of the source. The rule behind the calls is not given here.

How the values were obtained:
[1] = molecular target: DNA topoisomerase 2-alpha (Homo sapiens) (UniProt P11388); test: Inhibition of human topoisomerase 2-mediated relaxation of supercoiled PUC19 DNA at 20 to 50 uM uM after 20 mins using ethidium bromide staining by agarose gel electrophoresis
Chain of DNA topoisomerase 2-alpha (Homo sapiens) (P11388 whole entry): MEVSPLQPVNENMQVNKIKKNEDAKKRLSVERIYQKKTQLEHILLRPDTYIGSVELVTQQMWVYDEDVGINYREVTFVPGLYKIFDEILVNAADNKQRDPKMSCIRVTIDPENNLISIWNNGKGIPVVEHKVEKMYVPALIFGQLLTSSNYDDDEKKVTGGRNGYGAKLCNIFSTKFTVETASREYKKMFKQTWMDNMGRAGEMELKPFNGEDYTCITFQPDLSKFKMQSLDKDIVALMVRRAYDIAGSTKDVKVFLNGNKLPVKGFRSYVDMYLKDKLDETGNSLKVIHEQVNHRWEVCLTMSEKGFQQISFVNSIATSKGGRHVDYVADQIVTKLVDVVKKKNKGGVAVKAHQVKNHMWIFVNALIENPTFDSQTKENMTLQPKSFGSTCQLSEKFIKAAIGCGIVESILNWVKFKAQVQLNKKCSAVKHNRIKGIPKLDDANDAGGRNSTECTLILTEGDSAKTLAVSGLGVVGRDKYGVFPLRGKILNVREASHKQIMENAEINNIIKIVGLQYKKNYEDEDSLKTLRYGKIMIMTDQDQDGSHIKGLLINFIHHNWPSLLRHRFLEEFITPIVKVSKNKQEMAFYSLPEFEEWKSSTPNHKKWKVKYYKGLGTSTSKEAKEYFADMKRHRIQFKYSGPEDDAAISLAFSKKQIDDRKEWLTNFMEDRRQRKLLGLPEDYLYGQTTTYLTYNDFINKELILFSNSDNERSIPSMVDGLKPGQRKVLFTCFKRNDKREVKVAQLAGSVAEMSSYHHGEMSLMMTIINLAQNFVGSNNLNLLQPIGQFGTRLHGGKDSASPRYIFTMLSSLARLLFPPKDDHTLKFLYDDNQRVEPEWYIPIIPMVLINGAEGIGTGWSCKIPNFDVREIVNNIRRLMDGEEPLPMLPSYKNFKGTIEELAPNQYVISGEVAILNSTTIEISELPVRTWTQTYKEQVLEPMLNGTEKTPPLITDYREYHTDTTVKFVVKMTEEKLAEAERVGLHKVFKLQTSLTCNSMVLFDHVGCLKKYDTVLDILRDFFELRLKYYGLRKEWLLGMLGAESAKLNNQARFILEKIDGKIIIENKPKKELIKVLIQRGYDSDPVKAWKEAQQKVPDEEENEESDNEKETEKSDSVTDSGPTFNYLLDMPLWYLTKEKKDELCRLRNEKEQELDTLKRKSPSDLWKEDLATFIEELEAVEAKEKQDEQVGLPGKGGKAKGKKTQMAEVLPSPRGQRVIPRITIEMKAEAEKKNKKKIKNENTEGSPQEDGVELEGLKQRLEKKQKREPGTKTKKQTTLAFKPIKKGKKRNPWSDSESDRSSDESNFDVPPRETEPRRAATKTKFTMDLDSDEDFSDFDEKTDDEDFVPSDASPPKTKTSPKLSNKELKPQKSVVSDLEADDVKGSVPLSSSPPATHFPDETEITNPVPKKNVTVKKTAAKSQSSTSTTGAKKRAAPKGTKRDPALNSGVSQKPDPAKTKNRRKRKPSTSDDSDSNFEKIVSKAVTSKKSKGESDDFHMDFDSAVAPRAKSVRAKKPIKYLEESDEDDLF
Method in brief: (§1)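 Native supercoiled pUC19 plasmid (350 ng) incubated with 4 units human topoisomerase II, with or without compound at several concentrations; etoposide run as reference. Relaxation/cleavage products separated by gel electrophoresis and scored for supercoiled, relaxed and broken DNA forms.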

[2] = molecular target: DNA topoisomerase 2-alpha (Homo sapiens) (UniProt P11388); test: Inhibition of human topoisomerase 2-mediated relaxation of supercoiled PUC19 DNA at 1 to 100 uM uM after 20 mins using ethidium bromide staining by agarose gel electrophoresis; method in brief: as §1
Calf thymus DNA = test: Binding affinity to calf thymus DNA assessed as change in melting temperature; type: nucleic-acid assay; settings: Bos taurus
HL-60 = test: Cytotoxicity against human HL60 cells; type: functional, cell-based
[3] = Cytotoxicity against human HL60/MX2 cells; type: functional, cell-based

| Structure (SMILES) | inhibition [1] | also measured |
| --- | --- | --- |
| COc1cc(-c2c3c(cc4c2[nH]c2ccccc24)COC3=O)cc(OC)c1OC | inactive |  |
| COc1cc(-c2c3c(cc4c2[nH]c2ccccc24)COC3=O)cc(O)c1O | Active | inhibition [2]: Active; Activity (Calf thymus DNA): inactive; IC50 (HL-60): 150 nM; IC50 [3]: 170 nM |
| COc1cc(OC)cc(-c2c3c(cc4c2[nH]c2ccccc24)COC3=O)c1 | inactive |  |
| O=C1OCc2cc3c([nH]c4ccccc43)c(-c3ccc4c(c3)OCO4)c21 | inactive |  |
| COc1ccc(-c2c3c(cc4c2[nH]c2ccccc24)COC3=O)cc1 | inactive |  |
| COc1cc([C@@H]2c3cc4c(cc3[C@@H](O[C@@H]3O[C@@H]5CO[C@@H](C)O[C@H]5[C@H](O)[C@H]3O)[C@H]3COC(=O)[C@H]23)OCO4)cc(OC)c1O | Active |  |
| COc1ccc(-c2c3c(cc4c2[nH]c2ccccc24)COC3=O)cc1OC | inactive | Activity (Calf thymus DNA): inactive |
